How the values were obtained:
PC-12 = experiment: Neuroprotective activity in rat PC12 cells assessed as attenuation of oxygen-glucose deprivation-induced cellular damage at 10 uM by MTT assay relative to control; type: functional
Method in brief: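 PC12 cells were seeded at 5×10^3/well for 24 h. OGD insult was low-glucose medium plus 5 mM sodium dithionite for 24 h, given together with 10 µM compound. MTT (5 mg/mL) was added for 4 h and absorbance read at 570 nm. Viability was expressed as % of full-medium control; n = 3.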

[1] = Cytotoxicity against rat PC12 cells assessed as cell proliferation at 10 uM by MTT assay relative to control; type: cell-based, PC-12; settings: read-out: Activity
Method in brief: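 PC12 cells were grown in DMEM with 5% FBS, 5% horse serum and 2 mM glutamine at 37 °C, 5% CO2. They were seeded at 5×10^3 cells/well for 24 h, then exposed to 10 µM compound in full medium. Viability was read by MTT (5 mg/mL, 4 h) at 570 nm as % of control absorbance; n = 3.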

Work on Cc1c(N2CCN(C(=S)Nc3cccc(F)c3)CC2)c(=O)oc2cc(O)cc(O)c12 yielded an Activity (PC-12) of 48.8% and a viability at 10 µM [1] of 101%.

Molecule Cc1c(N2CCN(C)CC2)c(=O)oc2cc(O)cc(OCCCNC(=O)OC(C)(C)C)c12 has an Activity (PC-12) of 15.8% and a viability at 10 µM [1] of 153%.

For Cc1c(N2CCN(C)CC2)c(=O)oc2cc(O)cc(OC(C)C)c12, the Activity (PC-12) was 51.8% and the viability at 10 µM [1] was 119%.

For Cc1c(N2CCN(C)CC2)c(=O)oc2cc(OCCN3CCOCC3)ccc12, the Activity (PC-12) was 49.3% and the viability at 10 µM [1] was 101%.

With Cc1c(N2CCN(C)CC2)c(=O)oc2cc(OCCN3CCCC3)ccc12 the Activity (PC-12) was 44.9% and the viability at 10 µM [1] was 104%.

With Cc1c(N2CCN(S(=O)(=O)c3ccccc3)CC2)c(=O)oc2cc(O)cc(O)c12 the Activity (PC-12) was 49.7% and the viability at 10 µM [1] was 97.4%.

Cc1c(N2CCN(C(=O)C(F)(F)F)CC2)c(=O)oc2cc(O)cc(O)c12 gave an Activity (PC-12) of 49.3% and a viability at 10 µM [1] of 97.4%.

Molecule Cc1c(N2CCN(C)CC2)c(=O)oc2cc(OCCN3CCCCC3)ccc12 has an Activity (PC-12) of 45.3% and a viability at 10 µM [1] of 95.4%.

For Cc1c(N2CCN(C)CC2)c(=O)oc2cc(O)cc(OCCCCl)c12, the Activity (PC-12) was 36.3% and the viability at 10 µM [1] was 197%.

With Cc1c(CCC(=O)N2CCN(C)CC2)c(=O)oc2cc(O)cc(O)c12 the Activity (PC-12) was 46.1% and the viability at 10 µM [1] was 97.5%.

COc1cc(O)c2c(C)c(N3CCN(C)CC3)c(=O)oc2c1 showed an Activity (PC-12) of 46.1% and a viability at 10 µM [1] of 99.8%.

Cc1ccc(S(=O)(=O)NCCOc2cc(O)cc3oc(=O)c(N4CCN(C)CC4)c(C)c23)cc1 gave an Activity (PC-12) of 45.1% and a viability at 10 µM [1] of 140%.

Cc1c(N2CCN(C)CC2)c(=O)oc2cc(O)cc(OC3CCN(C(=O)OC(C)(C)C)CC3)c12 gave an Activity (PC-12) of 51.5% and a viability at 10 µM [1] of 137%.

Molecule Cc1c(N2CCN(C)CC2)c(=O)oc2cc(N(C)C)ccc12 has an Activity (PC-12) of 45.8% and a viability at 10 µM [1] of 97.8%.

Work on Cc1c(N2CCN(C)CC2)c(=O)oc2cc(O)cc(OCCNS(C)(=O)=O)c12 yielded an Activity (PC-12) of 40.3% and a viability at 10 µM [1] of 103%.

CCC1CCC(Oc2ccc3c(C)c(N4CCN(C)CC4)c(=O)oc3c2)CC1 (configuration not stated) gave an Activity (PC-12) of 49.2% and a viability at 10 µM [1] of 101%.

For Cc1ccc(COc2cc(O)cc3oc(=O)c(N4CCN(C)CC4)c(C)c23)c(C)c1, the Activity (PC-12) was 27.3% and the viability at 10 µM [1] was 51.6%.

In the case of CC(=O)N1CCN(c2c(C)c3c(O)cc(O)cc3oc2=O)CC1, the Activity (PC-12) is reported as 48.4% and the viability at 10 µM [1] is reported as 98.1%.

CCOc1ccc2c(C)c(N3CCN(C)CC3)c(=O)oc2c1 showed an Activity (PC-12) of 45.6% and a viability at 10 µM [1] of 101%.

Cc1c(N2CCN(C(=O)CCl)CC2)c(=O)oc2cc(O)cc(O)c12 showed an Activity (PC-12) of 48.1% and a viability at 10 µM [1] of 97.4%.

Cc1c(N2CCN(C)CC2)c(=O)oc2cc(O)cc(OCCN(C)C)c12 gave an Activity (PC-12) of 61.5% and a viability at 10 µM [1] of 104%.

Molecule Cc1c(N2CCN(C)CC2)c(=O)oc2cc(O)cc(OCCN3CCCC3)c12 has an Activity (PC-12) of 48.2% and a viability at 10 µM [1] of 135%.

Molecule Cc1c(N2CCN(C(=O)c3ccccc3)CC2)c(=O)oc2cc(O)cc(O)c12 has an Activity (PC-12) of 44.6% and a viability at 10 µM [1] of 100%.

With Cc1c(CC(=O)N2CCN(C)CC2)c(=O)oc2cc(O)cc(O)c12 the Activity (PC-12) was 46.7% and the viability at 10 µM [1] was 97.7%.

Cc1c(N2CCN(C)CC2)c(=O)oc2cc(O)cc(OC3CCCC3)c12 gave an Activity (PC-12) of 33.8% and a viability at 10 µM [1] of 181%.

For Cc1c(N2CCN(C)CC2)c(=O)oc2cc(O)cc(OCCN)c12, the Activity (PC-12) was 49.2% and the viability at 10 µM [1] was 104%.

For Cc1c(N2CCN(c3ccc(F)cc3)CC2)c(=O)oc2cc(O)cc(O)c12, the Activity (PC-12) was 47% and the viability at 10 µM [1] was 103%.

Cc1c(N2CCN(C)CC2)c(=O)oc2cc(O)cc(OCCNC(=O)OC(C)(C)C)c12 gave an Activity (PC-12) of 23.4% and a viability at 10 µM [1] of 132%.

In the case of Cc1c(N2CCN(C(=O)Nc3ccccc3Oc3ccccc3)CC2)c(=O)oc2cc(O)cc(O)c12, the Activity (PC-12) is reported as 49.3% and the viability at 10 µM [1] is reported as 97.9%.

Work on COc1ccccc1N1CCN(c2c(C)c3c(O)cc(O)cc3oc2=O)CC1 yielded an Activity (PC-12) of 46.8% and a viability at 10 µM [1] of 102%.

For Cc1c(N2CCN(C)CC2)c(=O)oc2cc(O)cc(OCC3CC3)c12, the Activity (PC-12) was 37.7% and the viability at 10 µM [1] was 184%.
